PostGolgi yeast – growth inhibition of a yeast mutant, post-Golgi transport screen; post-Golgi transport phenotypic cell assay; inhibition, % at 10 µM; 0.9% of 98,000 active;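 note: yeast cells grown in 1536-well plates; yeast grown about 18 h at 30C before absorbance read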
Cav3 T inh – blocks human Cav3.2 T-type calcium channel; AID 449739; B-score at 10 µM; 4% of 100,000 active; O95180; Cav3.2-expressing cells, Fluo-4 calcium fluorescence FDSS; stronger effect = lower value;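 active = single-dose well whose peak fluorescence ratio is a statistical outlier from its plate by either plate-standardised score or position-corrected B-score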
Ecoli WT expand – blocks growth of wild type E. coli BW25113. growth inhibition, % at 100 µM. 0.15% of 98,000 active. OD600 absorbance. AID 710;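 active = growth inhibition above about 50% at one test dose, limit read from the data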;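 note: growth measured after 20 h incubation at 37 °C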
tolC growth inh – blocks growth of E. coli BW25113 tolC mutant; OD615; growth inhibition, % at 10 µM (by protocol); 2.2% of 65,000 active; AID 573;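 active = growth inhibition at or above a cutoff equal to the mean over every tested compound plus 3 SD, cut at about 60% in these data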;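 note: growth measured after 20 h incubation at 37 °C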
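Assay system: tolC-deleted E. coli BW25113. Medium: kanamycin-containing LB broth (50 µg/mL). Dosing: 10 µM final, single dose. Timing: bacterial growth with compound for 20 h at 37 °C. Detection: A615 absorbance measurement. Read-out basis: growth inhibition in percent.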
PostGolgi ctrl – inhibits growth of the yeast control strain | efflux-deficient yeast background strain, growth absorbance A615, 16 h | inhibition, % at 10 µM | 5% of 98,000 active
Pyk2 oligo antag – blocks oligomerization of human Pyk2 in cells; Q14289; Q293 cells, Pyk2 FERM NanoBiT luminescence; stronger effect = lower value; z-score (the deposit names both 25 µM and 10 µM); 0.83% of 99,000 active;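 active = Z-score of -3 or lower, scaled per plate to the spread of control and sample wells; inactive = z-score above -3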;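 note: negative z-score means lost luminescence so less FERM oligomerization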
Target sequence (Q14289 whole entry, looked up): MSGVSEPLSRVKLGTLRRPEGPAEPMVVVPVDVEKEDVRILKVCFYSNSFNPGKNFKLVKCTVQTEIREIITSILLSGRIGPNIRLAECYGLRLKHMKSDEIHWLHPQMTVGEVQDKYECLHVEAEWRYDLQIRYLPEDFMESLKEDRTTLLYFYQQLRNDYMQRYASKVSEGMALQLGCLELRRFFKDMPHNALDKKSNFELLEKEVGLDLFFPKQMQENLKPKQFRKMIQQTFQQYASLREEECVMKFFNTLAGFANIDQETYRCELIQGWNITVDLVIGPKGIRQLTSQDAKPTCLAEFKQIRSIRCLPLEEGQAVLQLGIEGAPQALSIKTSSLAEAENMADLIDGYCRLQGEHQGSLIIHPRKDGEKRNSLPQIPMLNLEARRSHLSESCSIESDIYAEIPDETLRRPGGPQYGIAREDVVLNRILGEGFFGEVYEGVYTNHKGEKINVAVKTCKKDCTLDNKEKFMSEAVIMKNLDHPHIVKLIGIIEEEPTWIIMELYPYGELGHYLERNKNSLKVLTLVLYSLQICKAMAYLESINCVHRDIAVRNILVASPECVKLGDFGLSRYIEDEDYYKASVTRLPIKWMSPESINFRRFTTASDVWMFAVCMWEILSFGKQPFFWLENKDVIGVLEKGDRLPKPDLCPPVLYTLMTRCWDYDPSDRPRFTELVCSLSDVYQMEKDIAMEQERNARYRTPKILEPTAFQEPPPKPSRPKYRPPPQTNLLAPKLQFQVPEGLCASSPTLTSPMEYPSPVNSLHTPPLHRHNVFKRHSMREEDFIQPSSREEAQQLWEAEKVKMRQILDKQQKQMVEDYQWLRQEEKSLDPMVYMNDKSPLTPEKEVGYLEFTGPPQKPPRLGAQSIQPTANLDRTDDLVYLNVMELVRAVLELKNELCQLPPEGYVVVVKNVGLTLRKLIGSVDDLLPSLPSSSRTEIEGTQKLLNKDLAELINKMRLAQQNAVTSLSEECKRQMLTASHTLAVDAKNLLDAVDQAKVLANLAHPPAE
* hit, by the source's call. An excerpt weighted towards active compounds, which were near 8.7% of everything screened. Cut-off read from the data, not from the text of the source, unless noted: active = inhibition above about 30%; inactive = the rest.

What do the screens show for `Oc1ccc2ccccc2c1/C=N/Nc1nnc(-c2ncc[nH]2)c2ccccc12`?
PostGolgi yeast: 9.3; Cav3 T inh: -2.1; Ecoli WT expand: 9.0; PostGolgi ctrl: 39.0*; Pyk2 oligo antag: -0.68

Results for CCc1cccc(NC(=O)CS(=O)Cc2nc(-c3ccc(C)cc3)oc2C)c1 (configuration not stated) ?
PostGolgi yeast: -10.0; Cav3 T inh: -6.69*; Ecoli WT expand: -9.0; tolC growth inh: 4.9; PostGolgi ctrl: 34.5*

How did Clc1ccc(CSc2cc3c(nn2)-c2ccccc2CC3)cc1Cl do in these assays?
PostGolgi yeast: -7.1; Cav3 T inh: -5.3*; Ecoli WT expand: -18.0; PostGolgi ctrl: 26.4; Pyk2 oligo antag: 0.77

What do the screens show for `CC1CCCCC1NC(=O)Cn1c(CN2CCCCC2)nc2ccccc2c1=O` (configuration not stated)?
PostGolgi yeast: 8.6; Cav3 T inh: 0.0656; Ecoli WT expand: 1.0; tolC growth inh: 8.1; PostGolgi ctrl: 3.5; Pyk2 oligo antag: 0.88

What do the screens show for `O=C(Cn1nc(C(F)F)cc1C1CC1)NCCC1=CCCCC1`?
PostGolgi yeast: -1.4; Cav3 T inh: -0.988; Ecoli WT expand: 3.0; tolC growth inh: 9.3; PostGolgi ctrl: 4.7; Pyk2 oligo antag: 1.25

What do the screens show for `Cc1occc1-c1nnc(SCC(=O)Nc2nccs2)n1Cc1ccco1`?
PostGolgi yeast: -4.0; Cav3 T inh: -0.916; Ecoli WT expand: 4.0; tolC growth inh: 1.1; PostGolgi ctrl: 35.5*; Pyk2 oligo antag: 0.13

What do the screens show for `CC1Cc2ccccc2N1C(=O)CSc1nnc(-c2ccc(S(=O)(=O)N3CCCC3)cc2)o1` (configuration not stated)?
PostGolgi yeast: -4.0; Cav3 T inh: 0.0271; Ecoli WT expand: 0.0; tolC growth inh: -10.2; PostGolgi ctrl: 5.3; Pyk2 oligo antag: 0.38

Results for Oc1oc(-c2ccccc2)nc1C=Nc1cccc2ccccc12 ?
PostGolgi yeast: 12.4; Cav3 T inh: -1.88; Ecoli WT expand: -17.0; PostGolgi ctrl: 39.9*; Pyk2 oligo antag: 0.09

How did CCOC(=O)c1c(NC(C)=O)sc2c1CCCNC2=O do in these assays?
PostGolgi yeast: -3.5; Cav3 T inh: 1.85; Ecoli WT expand: -11.0; tolC growth inh: 9.8; PostGolgi ctrl: -4.1; Pyk2 oligo antag: 0.04

Results for CCNC(=O)N1CCNC(=O)C1CC(=O)OC (configuration not stated) ?
PostGolgi yeast: 0.8; Cav3 T inh: -0.497; Ecoli WT expand: -6.0; tolC growth inh: -5.9; PostGolgi ctrl: 31.2*; Pyk2 oligo antag: 0.81

How did CCOc1ccc(Cn2nnc(C(=O)NCc3ccc(OC)cc3)c2N)cc1 do in these assays?
PostGolgi yeast: 1.5; Cav3 T inh: -5.21*; Ecoli WT expand: -4.0; tolC growth inh: 2.8; PostGolgi ctrl: 2.4

What do the screens show for `Cc1cccc(Nc2nc(N3CCCC3)nc(N3CCCC3)n2)c1`?
PostGolgi yeast: 1.9; Cav3 T inh: -0.391; Ecoli WT expand: -1.0; PostGolgi ctrl: 38.0*; Pyk2 oligo antag: -0.84

Results for CCOc1cc(NC(=O)c2ccco2)c(OCC)cc1NC(=O)COc1ccccc1C ?
tolC growth inh: -5.8; Pyk2 oligo antag: 0.59

What do the screens show for `CCC(Sc1nc2c(c(=O)n1CC)SC(C)C2)C(=O)OC` (configuration not stated)?
PostGolgi yeast: 13.8; Cav3 T inh: 1.13; Ecoli WT expand: 7.0; PostGolgi ctrl: 1.9

How did C=C(CC)C(=O)c1ccc(OCC(=O)O)c(Cl)c1Cl do in these assays?
Cav3 T inh: 1.72; tolC growth inh: 9.8

How did Cc1cccc(NS(=O)(=O)c2ccc(C3CCCCC3)cc2)c1 do in these assays?
PostGolgi yeast: -5.5; Cav3 T inh: -4.55*; Ecoli WT expand: -7.0; PostGolgi ctrl: 49.9*; Pyk2 oligo antag: -1

Results for O=S(=O)(c1ccc(NC2CCCCC2)cc1)N1CCOCC1 ?
PostGolgi yeast: 5.8; Cav3 T inh: -0.267; Ecoli WT expand: 12.0; tolC growth inh: 12.5; PostGolgi ctrl: -5.3; Pyk2 oligo antag: -0.45

Results for COc1cc(OC)c2c(O)c3c(c(-c4c5c(c(O)c6c(OC)cc(OC)cc46)CO[C@@H](C)[C@H]5O)c2c1)[C@H](O)[C@H](C)OC3 ?
Cav3 T inh: -1.26
